According to ChEMBL document CHEMBL3864180, “Buried Hydrogen Bond Interactions Contribute to the High Potency of Complement Factor D Inhibitors” (ACS Med Chem Lett, 2016):
pIC50, pKd: −log10 of the molar value.

What was measured:
[1] = target: T1, Complement factor D (Homo sapiens, UniProt P00746); assay: Competitive inhibition of human complement factor D preincubated for 1 hr followed by addition of Z-Lys-thiobenzyl ester as substrate measured over 50 mins at 1 min interval
In short: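 Enzyme was factor D purified from normal human serum. Substrate Z-Lys-thiobenzyl ester (Z-Lys-Sbzl), read by absorbance. IC50 is the average of at least two independent triplicate experiments.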

[2] = target: T1, Complement factor D; assay: Binding affinity to recombinant human C-terminal 6His-tagged/biotinylated complement factor D (26 to 253 residues) expressed in Sf9 insect cells by biolayer interferometry method
In short: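 Biotinylated recombinant human factor D expressed in Sf9 insect cells; direct binding read by bio-layer interferometry. Kd taken from the mean of two independent experiments, with standard deviations.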

[3] = target: T1, Complement factor D; assay: Binding affinity to recombinant human C-terminal 6His-tagged/biotinylated complement factor D (26 to 253 residues) expressed in Sf9 insect cells assessed as association constant measured after 300 to 900 secs by biolayer interferometry method
[4] = target: T1, Complement factor D; assay: Binding affinity to recombinant human C-terminal 6His-tagged/biotinylated complement factor D (26 to 253 residues) expressed in Sf9 insect cells assessed as dissociation constant measured after 300 to 1800 secs by biolayer interferometry method
[5] = target: T1, Complement factor D; assay: Inhibition of recombinant human C-terminal 6His-tagged complement factor D (26 to 253 residues) expressed in Sf9 insect cells preincubated for 1 hr followed by addition of Z-Lys-thiobenzyl ester as substrate measured over 50 mins at 1 min interval
In short: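 Enzyme was recombinant human factor D expressed in Sf9 insect cells. Substrate Z-Lys-thiobenzyl ester, read by absorbance. OD was converted to product concentration with an extinction coefficient of 13260 M-1cm-1 and a 0.29 cm path correction.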

[6] = target: T1, Complement factor D; assay: Binding affinity to complement factor D (unknown origin)

T1 sequence (P00746 whole entry): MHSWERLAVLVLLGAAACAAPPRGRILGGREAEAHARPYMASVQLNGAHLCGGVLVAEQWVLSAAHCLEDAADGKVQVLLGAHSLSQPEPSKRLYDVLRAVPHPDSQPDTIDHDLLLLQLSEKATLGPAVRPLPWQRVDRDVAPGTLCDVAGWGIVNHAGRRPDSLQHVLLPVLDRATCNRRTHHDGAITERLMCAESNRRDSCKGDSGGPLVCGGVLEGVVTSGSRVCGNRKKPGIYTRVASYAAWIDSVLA

Row | pIC50 [1] | pKd [2] | K [3] | K [4] | pIC50 [5] | Compound | pIC50 [6]
1 | 7.50 | 7.77 | 212000 M⁻¹ s⁻¹ | 0.00361 s⁻¹ | – | NC(=O)c1nn(CC(=O)N2[C@@H]3C[C@@H]3C[C@H]2C(=O)Nc2cccc(Br)n2)c2ncccc12 | –
2 | – | – | 15800 M⁻¹ s⁻¹ | 0.189 s⁻¹ | – | O=C(Nc1cccc(Br)n1)[C@@H]1C[C@H]2C[C@H]2N1C(=O)Cn1ncc2ccccc21 | –
3 | 7.56 | 7.72 | 173000 M⁻¹ s⁻¹ | 0.00327 s⁻¹ | 7.72 | NC(=O)c1nn(CC(=O)N2CCS[C@H]2C(=O)Nc2cccc(Br)n2)c2ncccc12 | –
4 | – | – | 132000 M⁻¹ s⁻¹ | 0.292 s⁻¹ | – | O=C(Nc1cccc(Br)n1)[C@@H]1SCCN1C(=O)Cn1ncc2ccccc21 | –
5 | – | – | – | – | – | N=C(N)c1cc2ccc(OC(=O)c3cccs3)cc2s1 | 7.01
6 | – | – | – | – | – | O=c1[nH]c2ccccc2c(=O)o1 | 5.54
